Screens from PubChem.
Compounds with a hit are over-represented: about 2.2% of the library has one in this group of screens.
PfG6PD inh – PfG6PD (Plasmodium falciparum) enzyme inhibition; PfGluPho enzyme, NADPH resazurin-diaphorase fluorescence; 350,000 compounds, 0.78% hits; inhibition, % at 20 µM;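 active means inhibition reaching at least a set limit at 20 µM in the primary screen, cut at about 59% in these data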;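 further: 0% = DMSO wells with substrate and 100% = DMSO wells lacking glucose-6-phosphate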
HKDC1 inh – blocks human hexokinase HKDC1 activity. inhibition, % at 20 µM. recombinant HKDC1, G6PDH/diaphorase resazurin coupled fluorescence. 340,000 compounds, 0.16% hits;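 active means inhibition above about 35% when tested at 20 µM, limit read from the data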;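 further: plate controls were DMSO wells with enzyme for no effect and DMSO wells lacking enzyme for full effect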
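Test system: HK5 enzyme. Quantity: 5 µg/mL HK5 final. Reagent: glucose and ATP substrates. Schedule: 90 min reaction incubation at room temperature, dark. Technique: resazurin-to-resorufin fluorescence via G6PDH and diaphorase coupling, 525/613 nm. Control set: DMSO wells with and without enzyme mix.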
ABHD5-PLIN5 inh – ABHD5-PLIN5 protein interaction inhibition. Q00G26+Q8WTS1. Split G. princeps luciferase complementation, luminescence, 4 h. inhibition, % at 4 µM. 360,000 compounds, 0.78% hits. AID 602281;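 active means inhibition above the mean inhibition across every tested compound plus 3 SD, cut at about 22% in these data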;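 further: 0% = DMSO only wells and the 100% control is not disclosed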
Exocytosis inh – lytic granule exocytosis inhibition | AID 651702 | 360,000 compounds, 0.66% hits | inhibition, % at 10 µM | TALL-104 LAMP-1 surface exposure, flow cytometry; cells stimulated with thapsigargin and PMA;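 active means inhibition above about 55%, limit read from the data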
Granule exo CP1 – blocks lytic granule exocytosis; shares compounds with Exocytosis inh; TALL-104 cells, LAMP-1 externalization, flow cytometry; stimulated with PMA plus thapsigargin; inhibition, % at 10 µM; 1,500 compounds, 11% hits; AID 651954; in the data active means inhibition above about 60%;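 further: 0% = stimulated vehicle wells and 100% = unstimulated wells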
* marks the source's active call; other numbers are inactive results; nt = no result given.

SMILES	PfG6PD inh	HKDC1 inh	ABHD5-PLIN5 inh	Exocytosis inh	Granule exo CP1
CNC(=O)c1nc(C)c(C2(C)CC(c3cccc([N+](=O)[O-])c3)=NO2)s1 (stereo not given)	4	-3	-1	-4	nt
C=CCn1c2ccccc2c2nnc(SCCCn3c(=O)[nH]c4ccccc43)nc21	42	32	6	67*	12
COc1ccccc1NS(=O)(=O)c1cccc(C(=O)NCc2ccco2)c1	-11	-1	1	2	nt
COc1ccc(CC(CN)c2ccccc2)cc1 (stereo not given)	-20	4	-3	58*	-8
O=C(CCC1CCN(C(=O)c2ccco2)CC1)NCc1ccc(F)cc1	1	-4	-5	-3	nt
CCOc1ccc(S(=O)(=O)Nc2cccc(C(=O)NCC3CCCO3)c2)cc1 (stereo not given)	-13	1	-1	-4	nt
COc1ccc(OCC(=O)NCCC2=CCCCC2)c([N+](=O)[O-])c1	-2	5	-1	6	nt
COCC1CCN(Cc2c(C(=O)N3CCOCC3)nc3c(C)cccn23)C1 (stereo not given)	14	nt	5	-7	nt
CCOC(=O)N1CCN(S(=O)(=O)/C=C/c2ccccc2)CC1	-12	1	-7	2	nt
COc1cccc(CN(C)CC2CCCN(CCc3ccccc3C)C2)c1 (stereo not given)	0	0	8	57*	-10
COc1ccc(OC)c(-c2csc(NC(=O)Cc3ccccc3OC)n2)c1	13	-2	-6	68*	-5
CCc1cccc(C)c1NC(=O)c1cccc(N(C)C)c1	31	-9	-6	70*	-13
CCOc1ccc(-c2cn(-c3ccccc3OC)c(=S)[nH]2)cc1	14	6	-23	-8	nt
COc1cccc2c1C(=O)c1ccc3ccccc3c1C2=O	0	14	-27	61*	78*
Cc1ccc(SC[C@H](c2ccccc2)N2CCN(CCc3ccccc3)CCC2=O)cc1	12	5	6	59*	-11
COc1ccc(CCNC(=O)C2CC3Cn4c(nc5cc(Cl)c(Cl)cc54)C3N2C)cc1 (stereo not given)	-15	2	-4	83*	-13
CC(C)NC(=O)c1ccc2c(c1)N(Cc1ccccc1)C(=O)C(C)(C)O2	-5	-2	-2	5	nt
O=C(Nc1ccc(Cl)cc1)NC1CCCCC1Cc1ccco1 (stereo not given)	6	2	-7	2	nt
CC(C)(C)n1nnnc1C(c1cccs1)N(Cc1ccccc1)Cc1ccco1 (stereo not given)	0	2	-1	78*	-12
CC(C)[C@H](NC(=O)N1c2ccccc2NC(=O)[C@@H]1C(C)C)C(=O)N1CCC[C@H]1C(=O)O	-5	-6	5	0	nt
CN(C)S(=O)(=O)c1cccc(NC(=O)COc2ccc(C(=O)c3ccccc3)cc2)c1	8	-2	0	58*	2
CN(CCOc1ccccc1)CC(=O)Nc1ccc(Br)cc1F	13	3	-3	-14	nt
FC(F)(F)Oc1ccc(NC(=S)Nc2ccc(OC(F)(F)F)cc2)cc1	29	5	-2	-7	nt
CCCn1c(SCC(=O)N(CC)c2c(N)n(Cc3ccccc3)c(=O)[nH]c2=O)nnc1-c1ccncc1	-4	-1	4	9	nt
O=C1C2C3C=CC(CC3)C2C(=O)N1c1ccccc1 (stereo not given)	-2	2	3	-16	nt
SMILES	PfG6PD inh	HKDC1 inh	ABHD5-PLIN5 inh	Exocytosis inh	Granule exo CP1
Cc1ccc(NC(=O)CN(C)C(=O)COc2cc(F)ccc2[N+](=O)[O-])cc1	14	-7	0	2	nt
Cc1cccc(NC(=O)CCC(=O)Nc2nnc(C(F)(F)F)s2)c1	4	-1	2	0	nt
CCOC(=O)c1c2c3c(cccc3[nH]c1=O)C(=O)c1ccccc1-2	13	-3	1	-2	nt
Cc1ccc(Nc2c([N+](=O)[O-])ccc3nonc23)cc1C	9	0	15	4	nt
CCCc1ccc(S(=O)(=O)N(C)S(=O)(=O)c2ccc(F)cc2)cc1	5	-3	-7	70*	-13
COc1ccc(C(CNC(=O)COc2ccc(F)cc2Cl)N2CCOCC2)cc1 (stereo not given)	-12	2	6	-6	nt
Cc1ccc2nc3c(cc(C(=O)NCCc4ccccc4)c(=N)n3CCCN3CCOCC3)c(=O)n2c1	-9	-6	3	80*	-2
COC(=O)N1[C@H](C)C=C[C@]1(Cc1ccccc1)C(=O)OC	5	-6	4	57*	-13
